B1: tRNA (parent)
chain: GUUCCGUUGGCGUAAUGGUAACGCGUCUCCCUCCUAAGGAGAAGACUGCGGGUUCGAGUCCCGUACGGAACG

Variants of: B1
Test: yeast fitness, log relative to wild type (ln ratio); higher = fitter; tRNA-Arg(CCU), competitive growth, 37 C, 1 M NaCl
Outline: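 Variants were counted by 125 bp paired-end Illumina sequencing after pools of a combinatorial tRNA-Arg(CCU) library, held on a HIS3 centromeric plasmid in BY4742 lacking the chromosomal gene, grew ~6.5 generations (~26.5 h) in SC-HIS 1M NaCl at 37 °C. Each genotype's fitness is the natural log of its generations relative to the wild type's. Generations were OD-scaled log2 output/input frequencies, inverse-variance weighted over replicates.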

Variant	yeast fitness (ln)
G6A A43C C66U A70U	-0.204
G6A C27U C46U C66A A70G	-0.218
G1A U2G G6U C27U A43C C66A A70U	-0.212
G6U A43C C66U A70U C71U	-0.481
G1A U2G G6U C66A A69G A70G C71U	-0.325
G1A U2G G6U C27U A43C C46U C66U A70U	-0.383
U2G G6U C46U C66U C71U	-0.2
U2C G6U C27U A69G A70G	-0.191
U2G G6A C27U A43C C46U C66A A70U C71U	-0.331
G1A U2G C46U C66U A69G A70U	-0.128
G6A C46U C66A A70U C71U	-0.211
U2C G6A C66U A70G C71U	-0.0109
U2G A69G A70U C71U	-0.25
G1A C46U C66U A69G A70G C71U	-0.158
A43C A69G	-0.0224
U2C G6U A43C C66U A69G A70U C71U	-0.479
G1A U2C G6U C27U A43C A70U C71U	-0.294
G1A G6U C27U C46U C66A	-0.32
U2G G6A C46U C66U A70U	-0.000351
U2G G6A A43C C66A A70G C71U	-0.198
U2C C66A A70U	-0.0514

Variant	yeast fitness (ln)
G1A C27U C66A C71U	-0.159
G6U A43C A69G C71U	-0.389
U2G G6A C27U C46U C66A A70U C71U	-0.167
U2C G6A C46U A69G A70G	-0.0375
U2G G6U A43C C46U C66A A69G A70G C71U	-0.228
G1A U2C G6A C27U	-0.0466
C27U A43C A70U	-0.185
U2G G6U A43C C46U A69G A70U	-0.194
U2C A43C C46U C66A A69G A70G C71U	-0.097
G1A C27U A69G C71U	-0.0706
U2G A43C C46U C66A A69G A70U C71U	-0.443
U2C A43C A69G C71U	-0.138
U2G C27U C66U A70U C71U	-0.281
G6A C27U C46U A69G A70G	-0.237
G1A U2G C27U C66A A69G A70U	-0.187
G1A U2C C27U C66U C71U	-0.33
U2C G6U C46U A70G C71U	-0.0274
U2C C66A A70U C71U	-0.0799
C66U A70G	-0.0949
G6U C27U C46U C66A A69G A70U	-0.196
U2C G6U C46U C66A A70U	0.000469

Variant	yeast fitness (ln)
G1A U2G G6A C27U C66U A70G	-0.349
C27U A43C C66U	-0.216
U2C G6U C27U C46U A69G C71U	-0.232
G1A U2C G6U A43C C66U A70U	-0.295
G1A U2C C27U C46U C66U A69G A70G C71U	-0.174
G1A U2C G6U C27U C46U A70U C71U	-0.13
U2C G6U C46U C66U A69G A70G C71U	-0.1
G1A U2C C27U A43C	-0.0395
G6U C27U	-0.111
U2G G6U C27U C66U A69G A70G	-0.375
U2G G6U C27U C66U A69G A70U	-0.276
U2C G6A A43C C46U C66U A69G A70U	-0.3
G1A U2G G6U C27U C46U C66U A70U	-0.236
G6U A43C C66A A69G A70U C71U	-0.39
G1A U2G C27U A43C C46U C66U A69G A70G	-0.282
G1A U2G C27U A43C C46U C66U A69G A70U	-0.462
U2G G6U C66U A70U C71U	-0.303
G1A U2G G6U C27U A70U C71U	-0.305
G1A U2G G6A C46U C66U A69G C71U	-0.253
G1A U2C G6A C27U A43C C71U	-0.295
U2C G6A C27U A43C C46U C66U A69G A70G C71U	-0.0764

Variant	yeast fitness (ln)
U2C G6U A43C C66A A70U C71U	-0.272
G1A U2G G6A A43C C71U	-0.276
G6A C27U C66A A69G A70G C71U	-0.288
U2G G6U C46U C66A A69G C71U	-0.185
G1A U2C G6U C66A A69G A70U	0.0124
G1A U2C A43C C46U C66A A70U C71U	-0.134
U2C C27U C46U A70G	-0.0268
G1A U2G C27U C46U C71U	-0.159
U2C G6A A43C C66U A69G A70U C71U	-0.366
G1A U2C G6A A43C C66U A69G A70U	-0.275
G1A U2C C27U C46U A70U	-0.127
G1A G6A A43C A70U C71U	-0.218
G1A G6U C46U C66A A69G A70G C71U	-0.162
G1A U2G C27U A43C C66U C71U	-0.452
G1A U2G C27U A43C C46U C66U A70U C71U	-0.329
G1A U2G G6A C27U C46U C66U A70U	-0.28
C66U C71U	-0.173
G6A C27U A43C C46U C66U A69G A70U C71U	-0.447
U2C G6A C27U A43C C66U A69G A70U C71U	-0.351
U2C C27U A43C C46U A70U	-0.14
